Experimental data published in ChEMBL document CHEMBL2057139, “Synthesis, antimalarial activity and cytotoxicity of 10-aminoethylether derivatives of artemisinin” (Bioorg Med Chem, 2012).
pIC50: −log10 of the molar value.

How the values were obtained:
CHO = assay: Cytotoxicity against CHO cells by MTT assay; format: cell-based, Cricetulus griseus; conditions: for Activity: chinese hamster, cho; for pIC50: Cricetulus griseus, CHO
Plasmodium falciparum [1] = assay: Antimalarial activity against asexual erythrocyte stage of chloroquine-sensitive Plasmodium falciparum D10 by parasite lactate dehydrogenase assay; format: functional, organism-based
Procedure, shortened: (§1)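 Asexual erythrocyte-stage P. falciparum kept in continuous culture (modified Trager–Jensen). Growth was read by parasite lactate dehydrogenase assay. Stocks were 20 mg/ml in 100% DMSO, sonicated, and tested as suspension if not dissolved. Full dose–response started at 100 ng/ml, with 2-fold serial dilution in complete medium to 10 concentrations (lowest 0.2 ng/ml). Each strain was tested in triplicate on one occasion. IC50 is 50% parasite growth inhibition.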

Plasmodium falciparum [2] = assay: Resistance index ratio of IC50 for asexual erythrocyte stage of chloroquine-resistant Plasmodium falciparum Dd2 to IC50 for asexual erythrocyte stage of chloroquine-sensitive Plasmodium falciparum D10; format: functional
Plasmodium falciparum [3] = assay: Antimalarial activity against asexual erythrocyte stage of chloroquine-resistant Plasmodium falciparum Dd2 by parasite lactate dehydrogenase assay; format: functional, organism-based; procedure, shortened: as §1

## C[C@H]1[C@@H](OCCNCCN2CCCCC2)O[C@@H]2O[C@@]3(C)CC[C@H]4[C@H](C)CC[C@@H]1[C@@]24OO3.O=C(O)C(=O)O
CHO
  Activity: Non-toxic
Plasmodium falciparum [1]
  pIC50: 8.17
Plasmodium falciparum [2]
  Ratio IC50: 9.932
Plasmodium falciparum [3]
  pIC50: 7.18

## C[C@H]1[C@@H](O)O[C@@H]2O[C@@]3(C)CC[C@H]4[C@H](C)CC[C@@H]1[C@@]24OO3 [ARTENIMOL]
Plasmodium falciparum [1]
  pIC50: 9.11
Plasmodium falciparum [2]
  Ratio IC50: 4.433
Plasmodium falciparum [3]
  pIC50: 8.46

## C[C@H]1[C@@H](OCCNCCNc2ccccc2)O[C@@H]2O[C@@]3(C)CC[C@H]4[C@H](C)CC[C@@H]1[C@@]24OO3.O=C(O)C(=O)O
CHO
  pIC50: 4.32
Plasmodium falciparum [1]
  pIC50: 8.58
Plasmodium falciparum [2]
  Ratio IC50: 21.086
Plasmodium falciparum [3]
  pIC50: 7.26

## CC(C)N(CCNCCO[C@H]1O[C@@H]2O[C@@]3(C)CC[C@H]4[C@H](C)CC[C@@H]([C@H]1C)[C@@]24OO3)C(C)C.O=C(O)C(=O)O
CHO
  Activity: Non-toxic
Plasmodium falciparum [1]
  pIC50: 8.74
Plasmodium falciparum [2]
  Ratio IC50: 26.24
Plasmodium falciparum [3]
  pIC50: 7.32

## CC(C)CNCCO[C@H]1O[C@@H]2O[C@@]3(C)CC[C@H]4[C@H](C)CC[C@@H]([C@H]1C)[C@@]24OO3.O=C(O)C(=O)O
CHO
  pIC50: 4.14
Plasmodium falciparum [1]
  pIC50: 8.40
Plasmodium falciparum [2]
  Ratio IC50: 13.68
Plasmodium falciparum [3]
  pIC50: 7.26

## C[C@H]1[C@H](OC(=O)CCC(=O)[O-])O[C@@H]2O[C@@]3(C)CC[C@H]4[C@H](C)CC[C@@H]1[C@@]24OO3.[Na+] [SODIUM ARESUNATE]
Plasmodium falciparum [1]
  pIC50: 9.03
Plasmodium falciparum [2]
  Ratio IC50: 27.719
Plasmodium falciparum [3]
  pIC50: 7.59

## C[C@H]1[C@@H](OCCNCCN2CCOCC2)O[C@@H]2O[C@@]3(C)CC[C@H]4[C@H](C)CC[C@@H]1[C@@]24OO3.O=C(O)C(=O)O
CHO
  Activity: Non-toxic
Plasmodium falciparum [1]
  pIC50: 8.16
Plasmodium falciparum [2]
  Ratio IC50: 8.945
Plasmodium falciparum [3]
  pIC50: 7.21

## C[C@H]1[C@@H](OCCNCc2ccco2)O[C@@H]2O[C@@]3(C)CC[C@H]4[C@H](C)CC[C@@H]1[C@@]24OO3.O=C(O)C(=O)O
CHO
  pIC50: 4.10
Plasmodium falciparum [1]
  pIC50: 8.62
Plasmodium falciparum [2]
  Ratio IC50: 8.858
Plasmodium falciparum [3]
  pIC50: 7.67

## CC[C@H]1CN2CCc3cc(OC)c(OC)cc3[C@@H]2C[C@@H]1C[C@H]1NCCc2cc(OC)c(OC)cc21 [EMETINE]
CHO
  pIC50: 7.70

## C[C@H]1[C@@H](OCCNCCCn2ccnc2)O[C@@H]2O[C@@]3(C)CC[C@H]4[C@H](C)CC[C@@H]1[C@@]24OO3.O=C(O)C(=O)O
CHO
  Activity: Non-toxic
Plasmodium falciparum [1]
  pIC50: 8.22
Plasmodium falciparum [2]
  Ratio IC50: 31.343
Plasmodium falciparum [3]
  pIC50: 6.72

## C[C@H]1[C@@H](OCCN2CCCCC2)O[C@@H]2O[C@@]3(C)CC[C@H]4[C@H](C)CC[C@@H]1[C@@]24OO3.O=C(O)C(=O)O
CHO
  Activity: Non-toxic
Plasmodium falciparum [1]
  pIC50: 8.48
Plasmodium falciparum [2]
  Ratio IC50: 9.695
Plasmodium falciparum [3]
  pIC50: 7.49

## C[C@H]1[C@@H](OCCN(C)Cc2ccccc2)O[C@@H]2O[C@@]3(C)CC[C@H]4[C@H](C)CC[C@@H]1[C@@]24OO3.O=C(O)C(=O)O
CHO
  pIC50: 3.85
Plasmodium falciparum [1]
  pIC50: 8.84
Plasmodium falciparum [2]
  Ratio IC50: 13.888
Plasmodium falciparum [3]
  pIC50: 7.70

## C[C@H]1[C@@H](OCCN2CCOCC2)O[C@@H]2O[C@@]3(C)CC[C@H]4[C@H](C)CC[C@@H]1[C@@]24OO3.O=C(O)C(=O)O
CHO
  Activity: Non-toxic
Plasmodium falciparum [1]
  pIC50: 8.33
Plasmodium falciparum [2]
  Ratio IC50: 3.483
Plasmodium falciparum [3]
  pIC50: 7.79

## C[C@H]1[C@@H](OCCN2CCNCC2)O[C@@H]2O[C@@]3(C)CC[C@H]4[C@H](C)CC[C@@H]1[C@@]24OO3.O=C(O)C(=O)O
CHO
  Activity: Non-toxic
Plasmodium falciparum [1]
  pIC50: 8.74
Plasmodium falciparum [2]
  Ratio IC50: 28.318
Plasmodium falciparum [3]
  pIC50: 7.29
